# Tests used:
# [1] = Compound was tested for plasma concentration in dogs 7 hours after oral administration (30 mg/kg); type: ADME, organism-based, Canis lupus familiaris; conditions: dog
# In short: (§1)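 Male beagle dogs (BW ~9.3 kg, n = 3), single oral dose of 30 mg/kg. Vehicle was 80:20 propylene glycol:sterile water (15.0 mg/mL) or, in some studies, a 0.5% carboxymethyl cellulose suspension. Blood sampled up to 24 h. Plasma level at 7 h determined by LCMS. Noncompartmental analysis of individual concentration-time profiles.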
# [2] = Compound was tested in vitro for loss of compound after 30 min exposure to liver microsomes of dog at 25 uM concentration; type: ADME, organism-based, Canis lupus familiaris; conditions: read-out: Metabolism
# In short: (§2)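 Pooled liver microsomes (dog, monkey or human; 1 mg/mL, 6–8 livers) with 2 mM NADPH in 100 mM potassium phosphate, pH 7.4, preincubated 1 min at 37 °C. Started with 25 μM compound, run 30 min, quenched with acetonitrile. Time-zero controls quenched before compound addition. Remaining compound by reversed-phase HPLC at 215 nm. Reported as % metabolized.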
# [3] = Compound was tested in vitro for loss of compound after 30 min exposure to liver microsomes of human at 25 uM concentration; type: ADME, organism-based; conditions: read-out: Metabolism; in short: as §2
# [4] = Thermodynamic aqueous solubility was determined; type: physicochemical; conditions: buffer
# In short: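 1–2 mg compound stirred in 1 mL of pH 7.0, 50 mM phosphate buffer at room temperature for 4 h. Filtered through a 0.45 μm filter. Filtrate concentration determined by HPLC against a standard of known concentration.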
# [5] = Half-life upon exposure to human plasma; type: ADME, organism-based
# In short: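 Pooled heparinized human plasma (10 donors) or 100 mM potassium phosphate pH 7.4 buffer (n = 3 each), spiked to final 25 μM compound from acetonitrile stock. Incubated at 37 °C for 1–3 h with regular sampling. Protein precipitated with acetonitrile, then LC quantification against a 0.05–40 μg/mL standard curve. Half-life by linear regression of mean concentration-time data.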
# Enterovirus [6] = test: In vitro anti-rhinoviral activity against human rhinovirus serotypes 2,3,9,14,16,25 and 39; type: functional, organism-based
# Caco-2 = conditions: Homo sapiens
# [7] = target: T1, Human rhinovirus A protease (Human rhinovirus sp.) (UniProt Q4U254);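 also: inhibition of the human rhinovirus 3C protease enzyme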
# T1 sequence (whole entry): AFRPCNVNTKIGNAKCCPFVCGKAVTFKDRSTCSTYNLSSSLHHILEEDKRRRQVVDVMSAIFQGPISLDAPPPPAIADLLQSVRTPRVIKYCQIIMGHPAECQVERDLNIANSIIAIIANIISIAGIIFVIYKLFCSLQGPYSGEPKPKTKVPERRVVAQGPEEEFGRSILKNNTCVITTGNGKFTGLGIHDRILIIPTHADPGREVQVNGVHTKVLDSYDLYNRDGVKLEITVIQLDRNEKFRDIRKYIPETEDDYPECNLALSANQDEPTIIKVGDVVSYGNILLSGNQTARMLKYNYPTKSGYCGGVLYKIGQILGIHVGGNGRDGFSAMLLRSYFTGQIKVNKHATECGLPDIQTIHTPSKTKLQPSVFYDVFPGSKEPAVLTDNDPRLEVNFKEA
# Enterovirus [8] = test: In vitro antirhinoviral activity against human rhinovirus serotypes 9,14 and 25; type: functional, organism-based
# Enterovirus [9] = test: In vitro antirhinoviral activity against human rhinovirus serotypes 2, 3, 9, 14, 16 and 39 (mean)
# [10] = Compound was tested in vitro for loss of compound after 2 hours exposure to hepatocytes of human at 25 uM concentration; type: ADME, organism-based, Hepatocyte; conditions: read-out: Metabolism
# Enterovirus [11] = test: In vitro antirhinoviral activity mean against human rhinovirus serotypes 2, 3, 9, 14, 16 and 25
# [12] = Compound was tested for human plasma protein binding; type: ADME, cell-free
# In short: (§3)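 Ultrafiltration binding. Compound added from 1 mM and 0.1 mM stocks into heparinized dog or human plasma or pH 7.4 phosphate buffer, giving final 1 and 10 μM. Incubated 1 h at 37 °C, then centrifugal ultrafiltration. Filtrate and whole plasma quantified by LCMS with internal standard. % free = filtrate/whole plasma × 100. Three replicates per species per concentration.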
# Canis familiaris = species: Canis familiaris; test: Compound was tested for plasma protein binding of dog; type: ADME, organism-based, Canis lupus familiaris; in short: as §3
# [13] = Compound was tested for plasma concentration in CM-monkeys 7 hours after oral administration (50 mg/kg); type: ADME, organism-based, Macaca fascicularis; conditions: cynomolgus monkey
# In short: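 Male CM-monkeys (BW ~3.9 kg, n = 3), single oral dose of 50 mg/kg in 80:20 propylene glycol:sterile water at 15.0 mg/mL. Blood sampled periodically up to 24 h post-dose. Plasma concentration at 7 h measured by LCMS. Parameters from noncompartmental analysis of individual concentration-time data.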
# [14] = Compound was tested in vitro for loss of compound after 2 hours exposure to hepatocytes of dog at 25 uM concentration; type: ADME, organism-based, Canis lupus familiaris, Hepatocyte; conditions: read-out: Metabolism
# [15] = Compound was tested in vitro for loss of compound after 2 hours exposure to hepatocytes of monkey at 25 uM concentration; type: ADME, cell-based, Hepatocyte; conditions: simiiformes, read-out: Metabolism
# [16] = Compound was tested for plasma concentration in dogs 7 hours after oral administration (30 mg/kg) in experiment 1; type: ADME, organism-based, Canis lupus familiaris; conditions: dog; in short: as §1
# [17] = Compound was tested for plasma concentration in dogs 7 hours after oral administration (30 mg/kg) in experiment 2; type: ADME, organism-based, Canis lupus familiaris; conditions: dog; in short: as §1
# [18] = Compound was tested in vitro for loss of compound after 30 min exposure to liver microsomes of monkey at 25 uM concentration; type: ADME, Microsome; conditions: simiiformes, read-out: Metabolism; in short: as §2
# [19] = Compound was tested in vitro for loss of compound after 2 hours exposure to hepatocytes of monkey at 5 uM concentration; type: ADME, cell-based, Hepatocyte; conditions: simiiformes, read-out: Metabolism
# [20] = Compound was tested in vitro for loss of compound after 4 hours exposure to hepatocytes of monkey at 25 uM concentration; type: ADME, cell-based, Hepatocyte; conditions: simiiformes, read-out: Metabolism
# [21] = Compound was tested in vitro for loss of compound after 4 hours exposure to hepatocytes of dog at 25 uM concentration; type: ADME, organism-based, Canis lupus familiaris, Hepatocyte; conditions: read-out: Metabolism
# [22] = Compound was tested in vitro for loss of compound after 4 hours exposure to hepatocytes of human at 25 uM concentration; type: ADME, organism-based, Hepatocyte; conditions: read-out: Metabolism
SMILES,"metabolised at 0.5 h, 25 µM [2]","metabolised at 0.5 h, 25 µM [3]",solubility thermodynamic [4],half-life [5],EC50 (Enterovirus [6]),Papp (Caco-2),K obs / 1 [7],also measured
C#CC[C@@H](C(=O)N[C@H](/C=C/C(=O)OC1CCC1)C[C@@H]1CCNC1=O)n1cccc(NC(=O)c2cc(C)on2)c1=O,53%,52%,25 µg/mL,3.3 h,90 nM,14 10e-6 cm s-1,207000 M⁻¹ s⁻¹,concentration at 7 h [1]: 73 nM
CC[C@@H](C(=O)N[C@H](/C=C/C(=O)OC(C)C)C[C@@H]1CCNC1=O)n1cccc(NC(=O)c2cc(C)on2)c1=O,,,,,,,36000 M⁻¹ s⁻¹,EC50 (Enterovirus [8]): 322 nM
CCOC(=O)c1ccc(OCCC2CCN(c3ccc(C)nn3)CC2)cc1 [PIRODAVIR],,,,,,,,EC50 (Enterovirus [9]): 31 nM
C#CC[C@@H](C(=O)N[C@H](/C=C/C(=O)OC1CCCCC1)C[C@@H]1CCNC1=O)n1cccc(NC(=O)c2cc(C)on2)c1=O,,,,,,,34000 M⁻¹ s⁻¹,EC50 (Enterovirus [8]): 406 nM
CCOC(=O)/C=C/[C@H](C[C@@H]1CCNC1=O)NC(=O)[C@H](Cc1ccc(F)c(F)c1)n1cccc(NC(=O)c2cc(C)on2)c1=O,57%,81%,25 µg/mL,1.4 h,11 nM,35 10e-6 cm s-1,,"metabolised at 2 h, 25 µM [10]: 94%"
C#CC[C@@H](C(=O)N[C@H](/C=C/C(=O)OC(C)C)C[C@@H]1CCNC1=O)n1cccc(NC(=O)c2cc(C)on2)c1=O,,,,,,,100000 M⁻¹ s⁻¹,EC50 (Enterovirus [11]): 174 nM
CC[C@@H](C(=O)N[C@H](/C=C/C(=O)OC1CCCCC1)C[C@@H]1CCNC1=O)n1cccc(NC(=O)c2cc(C)on2)c1=O,,,,,,,23000 M⁻¹ s⁻¹,EC50 (Enterovirus [8]): 313 nM
CC[C@@H](C(=O)N[C@H](/C=C/C(=O)OCC(C)(C)C)C[C@@H]1CCNC1=O)n1cccc(NC(=O)c2cc(C)on2)c1=O,,,,,310 nM,,38200 M⁻¹ s⁻¹,
CC[C@@H](C(=O)N[C@H](/C=C/C(=O)OC1CCC1)C[C@@H]1CCNC1=O)n1cccc(NC(=O)c2cc(C)on2)c1=O,46%,49%,192 µg/mL,9.2 h,76 nM,10 10e-6 cm s-1,170000 M⁻¹ s⁻¹,Free [12]: 33%; Free (Canis familiaris): 42%; concentration at 7 h [1]: 222 nM
C#CC[C@@H](C(=O)N[C@H](/C=C/C(=O)OC1CCCCCC1)C[C@@H]1CCNC1=O)n1cccc(NC(=O)c2cc(C)on2)c1=O,,,,,,,47000 M⁻¹ s⁻¹,EC50 (Enterovirus [8]): 812 nM
C#CC[C@@H](C(=O)N[C@H](/C=C/C(=O)OCc1ccccc1)C[C@@H]1CCNC1=O)n1cccc(NC(=O)c2cc(C)on2)c1=O,67%,52%,22 µg/mL,4.3 h,36 nM,18 10e-6 cm s-1,300000 M⁻¹ s⁻¹,"Free [12]: 13%; Free (Canis familiaris): 25%; concentration at 7 h [13]: 3 nM; concentration at 7 h [1]: 563 nM; metabolised at 2 h, 25 µM [14]: 61%; metabolised at 2 h, 25 µM [10]: 51%; metabolised at 2 h, 25 µM [15]: 69%"
CCOC(=O)/C=C/[C@H](C[C@@H]1CCNC1=O)NC(=O)[C@H](CC)n1cccc(NC(=O)c2cc(C)on2)c1=O,37%,61%,38 µg/mL,5.6 h,47 nM,5 10e-6 cm s-1,170000 M⁻¹ s⁻¹,"concentration at 7 h [13]: 896 nM; concentration at 7 h [16]: 682 nM; concentration at 7 h [17]: < 10 nM; metabolised at 2 h, 25 µM [14]: 14%; metabolised at 2 h, 25 µM [10]: 82%; metabolised at 0.5 h, 25 µM [18]: 61%; metabolised at 2 h, 5 µM [19]: 76%"
C#CC[C@@H](C(=O)N[C@H](/C=C/C(=O)OC1CCCC1)C[C@@H]1CCNC1=O)n1cccc(NC(=O)c2cc(C)on2)c1=O,76%,59%,15 µg/mL,12.5 h,174 nM,36 10e-6 cm s-1,186000 M⁻¹ s⁻¹,Free [12]: 7%; Free (Canis familiaris): 20%; concentration at 7 h [1]: 160 nM
CC[C@@H](C(=O)N[C@H](/C=C/C(=O)OCc1ccccc1)C[C@@H]1CCNC1=O)n1cccc(NC(=O)c2cc(C)on2)c1=O,69%,56%,41 µg/mL,2.5 h,64 nM,11 10e-6 cm s-1,210000 M⁻¹ s⁻¹,"Free [12]: 8%; Free (Canis familiaris): 20%; concentration at 7 h [1]: 156 nM; metabolised at 2 h, 25 µM [14]: 55%; metabolised at 2 h, 25 µM [10]: 27%"
C#CC[C@@H](C(=O)N[C@H](/C=C/C(=O)OC(C)(C)C)C[C@@H]1CCNC1=O)n1cccc(NC(=O)c2cc(C)on2)c1=O,,,,,361 nM,,60500 M⁻¹ s⁻¹,
CC[C@@H](C(=O)N[C@H](/C=C/C(=O)OC(C)(C)C)C[C@@H]1CCNC1=O)n1cccc(NC(=O)c2cc(C)on2)c1=O,,,,,405 nM,,45100 M⁻¹ s⁻¹,
CC[C@@H](C(=O)N[C@H](/C=C/C(=O)OC1CCCCCC1)C[C@@H]1CCNC1=O)n1cccc(NC(=O)c2cc(C)on2)c1=O,,,,,,,15000 M⁻¹ s⁻¹,
C#CC[C@@H](C(=O)N[C@H](/C=C/C(=O)OCC)C[C@@H]1CCNC1=O)n1cccc(NC(=O)c2cc(C)on2)c1=O [IMOCITRELVIR],45%,40%,377 µg/mL,6.6 h,58 nM,6 10e-6 cm s-1,223000 M⁻¹ s⁻¹,"Free [12]: 34%; Free (Canis familiaris): 54%; concentration at 7 h [13]: 57 nM; concentration at 7 h [1]: 248 nM; metabolised at 2 h, 25 µM [14]: 12%; metabolised at 2 h, 25 µM [10]: 85%; metabolised at 2 h, 25 µM [15]: 79%; metabolised at 0.5 h, 25 µM [18]: 55%"
C#CC[C@@H](C(=O)N[C@H](/C=C/C(=O)OCC(C)(C)C)C[C@@H]1CCNC1=O)n1cccc(NC(=O)c2cc(C)on2)c1=O,,,,,276 nM,,128000 M⁻¹ s⁻¹,
Cc1cc(C(=O)Nc2cccn([C@@H](Cc3ccc(F)c(F)c3)C(=O)N[C@H](/C=C/C(=O)OC(C)C)C[C@@H]3CCNC3=O)c2=O)no1,57%,56%,21 µg/mL,9.7 h,78 nM,36 10e-6 cm s-1,,"Free [12]: 9%; Free (Canis familiaris): 19%; concentration at 7 h [13]: 12 nM; concentration at 7 h [16]: 815 nM; concentration at 7 h [17]: 959 nM; metabolised at 4 h, 25 µM [20]: 92%; metabolised at 4 h, 25 µM [21]: 16%; metabolised at 4 h, 25 µM [22]: 87%"
Cc1cc(CCCOc2c(C)cc(-c3noc(C(F)(F)F)n3)cc2C)on1 [PLECONARIL],,,,,136 nM,,,
C#CC[C@@H](C(=O)N[C@H](/C=C(\C)C(=O)OCC)C[C@@H]1CCNC1=O)n1cccc(NC(=O)c2cc(C)on2)c1=O,,,,,1460 nM,,12500 M⁻¹ s⁻¹,
